Results on 17 compounds are retold here after ChEMBL document CHEMBL4706684, “Discovering High Potent Hsp90 Inhibitors as Antinasopharyngeal Carcinoma Agents through Fragment Assembling Approach” (J Med Chem, 2021).

The target of assay [1] is T1, Heat shock protein HSP 90-alpha (Homo sapiens, UniProt P07900). As to the kind of experiment: Inhibition of HSP90-alpha (unknown origin) expressed in Escherichia coli BL21 assessed as reduction in ATPase activity in presence of PEP, NADH and ATP by pyruvate kinase/lactic dehydrogenase based coupled enzyme assay.
The next assay has as its system CNE-2. As to the kind of experiment: Cytotoxicity in human CNE-2 cells assessed as reduction in cell viability incubated for 48 hrs by MTT assay. The class given is cell-based. The settings on record: CNE-2, 48 h. In a few lines: (§1)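 Cells were seeded at 3 × 10³ cells per well and grown for 24 h at 37 °C in 5% CO₂. CNE2 was grown in RPMI 1640 and HeLa and HepG2 in DMEM, each with 10% FBS and 1% penicillin/streptomycin. Cells were exposed to 0−20 μM inhibitor for 48 h, with a DMSO solvent control. MTT (0.5 mg/mL) was then added for 3 h.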
Background: Tetrazolium dyes change colour on reduction, which living cells bring about.

The target in assay [2] is T2, Heat shock protein HSP 90-beta (Homo sapiens, UniProt P08238). As to the kind of experiment: Inhibition of HSP90-beta (unknown origin) expressed in Escherichia coli BL21 assessed as reduction in ATPase activity in presence of PEP, NADH and ATP by pyruvate kinase/lactic dehydrogenase based coupled enzyme assay.
T2 sequence (P08238 whole entry): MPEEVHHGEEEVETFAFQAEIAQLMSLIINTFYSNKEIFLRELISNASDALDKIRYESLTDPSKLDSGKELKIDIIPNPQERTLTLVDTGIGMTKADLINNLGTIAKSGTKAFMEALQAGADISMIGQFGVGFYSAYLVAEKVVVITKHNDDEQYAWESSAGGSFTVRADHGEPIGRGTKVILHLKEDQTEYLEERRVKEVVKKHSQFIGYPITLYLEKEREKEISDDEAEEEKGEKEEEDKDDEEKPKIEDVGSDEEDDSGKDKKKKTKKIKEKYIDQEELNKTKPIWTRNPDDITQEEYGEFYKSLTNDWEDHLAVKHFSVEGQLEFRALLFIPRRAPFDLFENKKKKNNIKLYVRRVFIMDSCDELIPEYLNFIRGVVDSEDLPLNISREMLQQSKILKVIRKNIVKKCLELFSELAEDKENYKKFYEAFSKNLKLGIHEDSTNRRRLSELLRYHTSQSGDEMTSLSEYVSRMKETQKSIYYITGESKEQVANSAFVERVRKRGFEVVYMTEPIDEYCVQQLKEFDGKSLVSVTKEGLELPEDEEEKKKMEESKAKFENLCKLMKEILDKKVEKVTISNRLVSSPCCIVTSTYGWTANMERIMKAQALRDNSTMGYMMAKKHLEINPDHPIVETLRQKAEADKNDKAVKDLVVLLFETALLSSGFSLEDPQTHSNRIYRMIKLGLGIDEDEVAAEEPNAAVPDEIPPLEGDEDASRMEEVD
Assay [3] has as its target T1, Heat shock protein HSP 90-alpha. Kind of assay: Binding affinity to HSP90-alpha (unknown origin) expressed in Escherichia coli BL21 by SPR assay.
For another assay, the system named is HeLa. Kind of assay: Cytotoxicity in human HeLa cells assessed as reduction in cell viability incubated for 48 hrs by MTT assay. The class given is cell-based. In a few lines: as §1
The target of assay [4] is T2, Heat shock protein HSP 90-beta. As to the kind of experiment: Binding affinity to HSP90-beta (unknown origin) expressed in Escherichia coli BL21 by SPR assay. In general terms: Surface plasmon resonance follows binding to a sensor surface in real time, without labels.
Another assay relates to HepG2. Kind of assay: Cytotoxicity in human HepG2 cells assessed as reduction in cell viability incubated for 48 hrs by MTT assay. It is filed as cell-based. The conditions noted are these: HepG2, 48 h. In a few lines: as §1

Calls of active or inactive are those of the source. No cut-off for these calls is given here.

For the compound `COc1cc(-c2cn(Cc3ccc(C(C)(C)C)cc3)nn2)cc(OC)c1OC`, the IC50 – broadly, the midpoint of a concentration-inhibition curve – was 2.7 µM in assay [1], 1.8 µM in the assay on CNE-2 and 2.7 µM in assay [2].
As for `CC(C)(C)c1ccc(Cn2cc(-c3ccc(O)cc3N)nn2)cc1`, the results for the IC50 (in assay [1]; in the assay on CNE-2; in assay [2]) were 13.7 µM, 1.6 µM and 14.6 µM, respectively.
For `Cc1noc(N)c1C`, the outcome in assay [3] was Active.
As to `CC(C)(C)c1ccc(Cn2cc(-c3ccc(O)cc3)nn2)cc1`, the IC50 in assay [1] was found to be 1.3 µM; in the assay with CNE-2, 5.6 µM; in assay [2] it was 1.8 µM.
With `CC(=O)c1ccc(-n2ccnc2)cc1`, the outcome in assay [3] was Active.
As to `COc1ccc(-c2cn(Cc3ccc(C(C)(C)C)cc3)nn2)c(N)c1`, the results for the IC50 (in assay [1]; in the assay on CNE-2; in assay [2]) were above 40 µM, above 20 µM and above 40 µM, respectively.
As for `Nc1cccs1`, the outcome in assay [3] was Active.
The same measure, in the same setting: then `O=C(O)c1csc(-c2ccc(Cl)cc2)n1`, with “Active”.
On to `COc1ccc(-c2cn(Cc3ccc(C(C)(C)C)cc3)nn2)cc1`, for which the IC50 was 5.6 µM in assay [1]; 4 µM in the assay with CNE-2; above 50 µM with HeLa; 5.6 µM in assay [2]; above 50 µM with HepG2. Also, the Kd in assay [3] and in assay [4] was 4.8 µM in each case.
In the case of `CC(C)(C)c1ccc(Cn2cc(-c3ccc(O)cc3)nn2)c(O)c1`, the IC50 in assay [1] is above 40 µM; in the assay on CNE-2, above 20 µM; in assay [2], above 40 µM.
In the case of `CC(C)(C)c1csc(N)n1`, the outcome in assay [3] was Active.
`CC(C)(C)c1ccc(Cn2cc(-c3ccc(O)cc3[N+](=O)[O-])nn2)cc1`: the IC50 in assay [1] worked out at 1.7 µM; in the assay on CNE-2, 1.6 µM; in assay [2] it was 1.7 µM.
For the compound `COc1ccc(-c2cn(Cc3ccc(C(C)(C)C)cc3)nn2)c([N+](=O)[O-])c1`, the IC50 stood at 5 µM in assay [1], 1.6 µM in the assay with CNE-2 and 5 µM in assay [2].
Consider `C=CCNC1=C2C[C@@H](C)C[C@H](OC)[C@H](O)[C@@H](C)/C=C(\C)[C@H](OC(N)=O)[C@@H](OC)/C=C\C=C(/C)C(=O)NC(=CC1=O)C2=O` [TANESPIMYCIN], for which the 50% inhibitory concentration (IC50) with CNE-2 was found to be 3.03 µM; with HeLa it was 19.4 µM; in the assay with HepG2 it was 8 µM.
Take `COc1ccc(-c2cn(Cc3cc(C(F)(F)F)cc(C(F)(F)F)c3)nn2)cc1`: the IC50 in assay [1] amounted to 6.2 µM; in the assay with CNE-2 it was 14.1 µM; in the assay with HeLa, 22.4 µM; in assay [2] it was 9.8 µM; in the assay on HepG2, 18.1 µM. Moreover, the values for the Kd in assay [3] and in assay [4] were 3.1 µM and 7 µM, respectively.
Take `Nc1cc(-c2ccccc2)n[nH]1`: in assay [3], the outcome was Active.
Consider `CCSc1ccc(N)s1`, for which the outcome in assay [3] was Active.
